Compound activity as filed in PubChem.
UHRF1 binding – UHRF1 methylated DNA binding inhibitors, primary screen, counter-screen for MBD2 inhibitor project, biochemical, TR-FRET, human UHRF1, single concentration | actives 0.75% (n = 370,000) | UHRF1 binding to methylated oligo | inhibition, % at 4.4 µM; in the data active = inhibition above about 21%;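 note: UHRF1 SRA domain binding a hemimethylated CpG hairpin DNA probe; 0% = median of test compound wells and 100% = reference inhibitor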
NSD2 HMT inh – NSD2 histone methyltransferase inhibitors, primary screen, biochemical, AlphaScreen, single concentration, set 2. Histone-lysine N-methyltransferase NSD2 (Homo sapiens), O96028. NSD2 peptide methylation, 120 min. inhibition, % at 12.5 µM. actives 0.54% (n = 310,000). AID 743445, 2014; in the data active = inhibition above about 50%
CASP6 VEID inh – human caspase-6 inhibitors, primary screen, biochemical, VEID-R110 fluorescence, single point, set 2. P55212. purified caspase-6, Z-VEID-R110 cleavage fluorescence. inhibition, % at 12.5 µM. actives 0.53% (n = 350,000);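 active = mean inhibition across replicates at least about 35%, with every replicate also reaching that limit, limit read from the data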;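 note: 0% = median of neutral control wells and 100% = no fluorescence left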
TDP2 inh – human TDP2 enzyme inhibitors, primary screen, biochemical, epi absorbance, recombinant enzyme | Tyrosyl-DNA phosphodiesterase 2 (Homo sapiens), O95551 | T5PNP hydrolysis, p-nitrophenol absorbance 415 nm | inhibition, % at 12.8 µM | actives 0.34% (n = 370,000);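 active = inhibition above the mean of all tested compounds plus 3 SD, set per campaign, cut at about 25% in these data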;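 note: 0% = DMSO with enzyme and 100% = buffer with substrate but no TDP2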
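test system = human TDP2 enzyme | input = TDP2 enzyme at 120 nM final | medium = 50 mM Tris-HCl pH 7.5 with Mg2+, KCl, DTT, BSA | also added = T5PNP substrate, 5 mM | times = 2 h at 37 °C | technique = epi absorbance | benchmarks = high control without enzyme, low control DMSO plus TDP2 | replication = each compound tested once, singlicate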
LEDGF integ inh – blockers of LEDGF/p75-dependent integrase strand transfer – biochemical, TR-FRET, high throughput, primary screen | TR-FRET IN-LEDGF/p75 DNA integration, Eu/Cy5 | inhibition, % at 3.7 µM | actives 0.64% (n = 370,000);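 active = inhibition above the screen-wide mean plus 3 SD, cut at about 13% in these data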;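 note: signal is the Cy5 over europium emission ratio at 671 and 618 nm; 0% = plate median of compound wells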
MBD2 inh – inhibitors of MBD2 binding to methylated DNA, primary screen, biochemical, TR-FRET, DNA-binding domain, human | MBD2 binding to methylated oligonucleotide | inhibition, % at 4.4 µM | actives 0.31% (n = 370,000) | AID 686964, 2013; in the data active = inhibition above about 13%
IN multimer act – HIV-1 IN multimer formation enhancers, counter-screen for LEDGF/p75 integration inhibitor project, biochemical, TR-FRET; activation, % at 7.7 µM; shares compounds with LEDGF integ inh; TR-FRET HIV-1 integrase multimerization; AID 1053131, 2014; actives 17% (n = 2,000); in the data active = activation above about 8.9%
TRFRET interf – TR-FRET optical interference artefacts, confirmation, artefact control for LEDGF/p75-dependent integration inhibitor project, biochemical, HIV-1 IN multimerization; shares compounds with LEDGF integ inh; TR-FRET optical interference counterscreen; inhibition, % at 7.7 µM; 2,000 tested, under 10 active;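 active = inhibition above the mean over all tested compounds plus 3 SD, which no compound reached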;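 note: 0% = integrase with antibodies and DMSO and 100% = antibodies without integrase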
IN-LEDGF confirm – inhibitors of HIV-1 IN-LEDGF/p75 DNA integration, confirmation, biochemical, TR-FRET | shares compounds with LEDGF integ inh | TR-FRET LEDGF/p75-dependent HIV-1 integration | inhibition, % at 3.7 µM | actives 36% (n = 2,000) | AID 1053136, 2014; in the data active = inhibition above about 14%
Numbers without * were called inactive; i = inactive; / = not tested or not shown. A selection: hits, their analogues and other compounds. The true share with any hit is near 1.9%.

SMILES	UHRF1 binding	NSD2 HMT inh	CASP6 VEID inh	TDP2 inh	LEDGF integ inh	MBD2 inh	IN multimer act	TRFRET interf	IN-LEDGF confirm
O=S(=O)(O)c1cc(Cl)cc(N=Nc2ccc(O)cc2O)c1O	19	113*	77*	13	72*	0	14*	-70	31*
Cc1ccc(NC(=S)Nc2cccc3cnccc23)cc1C	-5	21	3	12	3	-5	/	/	/
CCNC(=O)COC(=O)c1cc(-c2ccco2)nc2ccccc12	8	0	26	2	14*	5	7	-37	29*
O=C(OC1CC2CC1[C@H]1CCCCN1C2=O)N1CCC(c2ccccc2)CC1 (some centres not stated)	4	/	-1	3	23*	1	0	0	1
O=C(Cn1cnc2cc([N+](=O)[O-])ccc2c1=O)NC1CCS(=O)(=O)C1 (configuration not stated)	1	3	2	9	20*	3	1	-3	0
O=C(Nc1ccc2c(c1)[C@H]1C[C@H](CC(=O)N3CCOCC3)O[C@@H](CO)[C@H]1O2)C1CCOCC1	/	/	-2	/	/	/	/	/	/
C=CCn1c(N)c(C(=O)NCCC2=CCCCC2)sc1=S	4	1	-1	3	19*	1	5	-25	-1
C[C@@H]1CCCCO[C@@H](CN(C)Cc2ccc(Cl)c(Cl)c2)[C@@H](C)CN([C@@H](C)CO)C(=O)c2cc(NC(=O)Cc3ccccc3)ccc2O1	/	/	-1	/	/	/	/	/	/
Cc1ccccc1-c1ccc2c(c1)O[C@@H](CN(C)Cc1ccc(C(=O)O)cc1)[C@H](C)CN([C@@H](C)CO)S2(=O)=O	/	/	-2	/	/	/	/	/	/
Cc1nnc(NC(=O)c2cc(-c3ccco3)nc3ccccc23)s1	26*	6	53*	-1	16*	6	3	-17	29*
OCCOCCN1CCN(C2=Nc3ccccc3Sc3ccccc32)CC1	2	/	0	4	i	1	/	/	/
O=C(O)CCCC[C@@H]1SC[C@@H]2NC(=O)N[C@@H]21	1	/	-5	0	93*	5	2	-8	96*
CC(C)C(=O)Nc1ccc2c(c1)C(=O)N(C)[C@@H]1CC[C@H](CC(=O)NCC3CC3)O[C@@H]1CO2	/	/	-1	/	/	/	/	/	/
O=C(CSc1n[nH]c(-c2ccco2)n1)Nc1ccccc1Cl	0	2	1	17	-1	1	/	/	/
C[C@H](CO)N1C[C@H](C)[C@@H](CN(C)S(=O)(=O)c2ccc(F)cc2)Oc2ccc(NC(=O)CCC(F)(F)F)cc2CC1=O	/	/	1	/	/	/	/	/	/
O=S(=O)(NC[C@H]1N[C@H](CO)[C@H]1c1ccccc1)c1ccccc1	/	/	-6	/	/	/	/	/	/
CC(C)CCOP(=O)(c1ccc(N(C)C)cc1)C(O)c1ccccc1F (configuration not stated)	-1	2	/	4	21*	4	-2	8	-3
CCOC(=S)SCC(=O)Nc1nccs1	6	-3	8	-4	2	5	/	/	/
COc1c(NC=O)c2c(c([N+](=O)[O-])c1OC)C(=O)OC2	4	-2	1	-16	14*	-5	0	0	-1
CCNc1ccc(Br)cc(C(=O)/C=C/c2ccccc2Cl)c1=O	0	34	/	8	12	-2	/	/	/
CN(C)c1ccc(N/C=C/C(=O)c2ccccc2)cc1	3	0	/	12	15*	-3	5	-24	5
C[C@H]1CN([C@@H](C)CO)C(=O)c2cc(NC(=O)NC3CCCCC3)ccc2O[C@H]1CN(C)Cc1ccc(Cl)c(Cl)c1	/	/	6	/	/	/	/	/	/
O=C(CCN1CCN(c2ccccc2)CC1)N/N=C/c1ccc(O)c(O)c1O	27*	21	65*	15	42*	8	49*	-174	73*
Cc1sc2ncnc(SCC(=O)N3CCCC3=O)c2c1C	-2	/	/	10	61*	-2	1	-7	0
CC(C)(C)S(=O)N1Cc2cc(C(=O)NCc3ccc4c(c3)OCO4)nc(-c3cccc(C#CCC4CCCC4)c3)c2[C@@H]1CCO (some centres not stated)	/	/	-4	/	/	/	/	/	/
SMILES	UHRF1 binding	NSD2 HMT inh	CASP6 VEID inh	TDP2 inh	LEDGF integ inh	MBD2 inh	IN multimer act	TRFRET interf	IN-LEDGF confirm
COc1cc2c(c(OC)c1)C(c1cccc(OC)c1OC)CC(=O)N2 (configuration not stated)	0	/	3	-8	17*	-1	-2	12	-2
Cc1cc(NC(=O)CSc2nc(C3CC3)nc3sc(C)c(C)c23)no1	1	/	/	4	17*	-2	16*	-55	-8
C=CCN1C=C2C(=O)C(C)(OC(=O)c3cnc4ccccc4n3)C(=O)C=C2C=C1/C=C/COC (configuration not stated)	5	/	28	-4	25*	-1	2	-10	40*
OC[C@H]1O[C@@H](c2nc(-c3ccc(CN4CCOCC4)cc3)no2)[C@H](O)[C@@H](O)[C@H]1O	0	-2	/	0	16*	0	-1	4	-1
CCc1nnc(NC(=O)c2ccc(S(=O)(=O)N3CCc4ccccc4C3)cc2)s1	1	-3	2	5	-3	-3	/	/	/
COc1ccc(NC(=S)N2CCC(NC(=O)c3ccc(OC)cc3)CC2)cc1	-2	8	-1	5	27*	1	-1	7	0
COc1cc(NC(=S)N2CCN(Cc3ccccc3)CC2)cc(OC)c1	-1	4	/	0	-3	-1	/	/	/
